Reference: publication PMC7992179 (ACS Omega, 2021)

Legend:
[1] = test system: MCF-7 cell line; assay: MTT cytotoxicity assay in MCF-7 cells; assay type: cell-based, human; conditions: 48 h, MTT; for % inhibition/stimulation: conc. 30 μM
Summary of the method: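 MCF-7 cells grown in Eagle's MEM with 10% FBS, 1% penicillin/streptomycin, 0.1 mM non-essential amino acids, 10 μg/mL insulin and 1 mM sodium pyruvate at 37 °C, 5% CO2. Trypsin/EDTA-harvested cells were seeded at 6 × 10^4 cells/mL and incubated overnight. Test compound (1–30 μM, or a fixed 30 μM screen against doxorubicin) was applied for 48 h. MTT 0.5 mg/mL for 4 h, DMSO, A570; % inhibition and IC50.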

[2] = test system: PTZ-induced convulsions; assay: PTZ-induced convulsions in mice; assay type: in vivo; conditions: for average duration of seizure / latency time / seizure score / mortality: 5 mg/kg i.p., PTZ 70 mg/kg i.p., n = 10; for average duration of seizure / latency time / seizure score: mean ± SEM; for enhancement of latency time of PTZ-induced seizures compared with the standard LTG drug: 5 mg/kg, vs LTG
Summary of the method: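 Overnight-fasted albino mice (n = 10 per group) received test compound at 5 mg/kg i.p., suspended in carboxymethylcellulose and sonicated. Controls were vehicle, PTZ alone and lamotrigine (dose-finding at 1–5 mg/kg). Clonic seizures were induced with PTZ 70 mg/kg i.p. Recorded: latency, convulsion duration, number of convulsions, protection, and a 0–6 seizure score (6 = death). Mean ± SEM; one-way ANOVA with Dunnett's test versus the PTZ group.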

[3] = test system: motor coordination on rotating rod; assay: Neurotoxicity / minimal motor impairment, rotating rod; assay type: in vivo; conditions: rod observed 5 min, mean ± SEM, 10 mice
Summary of the method: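 White albino mice of either sex, 8–10 weeks, 25–35 g, were trained on a rotating rod (2.5 cm diameter, 25 cm high). After i.p. dosing (10, 30 or 50 mg/kg), motor coordination was scored over 5 min at 30 min and 4 h. Neurotoxicity meant failure to stay on the rod for 1 min. 10 mice per group; mean ± SEM.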

| Substance | IC50 ± SD ([1]; MCF-7, 1–30 μM) | % inhibition/stimulation [1] [%] | average duration of seizure [2] [s] | latency time [2] [s] | seizure score [2] [counts] | mortality [2] [counts] | enhancement of latency time of PTZ-induced seizures compared with the standard LTG drug [2] [%] | time on Rod ([3]; dose 10 mg/kg i.p.) [s] | time on Rod ([3]; dose 30 mg/kg i.p.) [s] | time on Rod ([3]; dose 50 mg/kg i.p.) [s] | IC50 ([1]; read-out: IC50 ± SD, MCF-7, 1–30 μM) [µM] |
| --- | --- | --- | --- | --- | --- | --- | --- | --- | --- | --- | --- |
| 2,2′-{[6-(2,3-Dichlorophenyl)-1,2,4-Triazine-3,5-Diyl]bis[azanylylidene(E)methanylylidene]}diphenol Zinc Chloride Coordinate Complex [4b] | inactive | 0.00 | 81.5 ± 2.1 | 240.0 ± 10.3 | 10.0 ± 6.5 | 0.0 | 13 | 105.0 ± 98.5 | 80.6 ± 78.6 | 54.26 ± 42.3 | – |
| 4-{[(3-{(E)-[(4-Hydroxy-3-methoxyphenyl)methylidene]amino}-6-(2,3-dichlorophenyl)-1,2,4-triazin-5-yl)imino]methyl}-2-methoxyphenol Copper Acetate Coordinate Complex [5c] | inactive | 0.00 | 115 ± 10.0 | 230.0 ± 70.1 | 10.0 ± 2.6 | 0.0 | 8 | 121.7 ± 98.3 | 90.0 ± 85.6 | 75.64 ± 52.7 | – |
| 2,2′-{[6-(2,3-Dichlorophenyl)-1,2,4-triazine-3,5-diyl]bis[azanylylidene(E)methanylylidene]}diphenol Silver Nitrate Coordinate Complex [6b] | – | 101.2 | 95 ± 10.5 | 330.0 ± 67.8 | 12.0 ± 1.8 | 0.0 | 56 | 153.3 ± 92.7 | 146.3 ± 90.9 | 130.0 ± 91.7 | 11.9 ± 0.27 |
